Shown is part of a subset that was picked to be rich in hits.
HUVEC prolif 384 – human endothelial cell proliferation inhibition; actives 1.1% (n = 86,000); AID 648; HUVEC proliferation, CellTiter-Glo luminescence, 72 h; hits give low values; viability, % at 10 µM (by protocol);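 active = viability at or below 30%; inactive = viability above 30%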
PTEN del growth – growth suppressors of cells with PTEN tumor suppressor deletion. AID 827. HCT116 PTEN-null viability, CellTiter-Glo, 60 h; hits give low values. actives 1.2% (n = 140,000). viability, % at 10 µM;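 active = viability at or below a set limit, 4 SD under the median of all tested compounds, cut at about 3.7% in these data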;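 note: PTEN knockout HCT116 line with beta catenin targeted HCT116 as companion control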
HCT116 bCat-KO – beta-catenin-lacking colon tumor cell growth suppression. viability, % at 10 µM. HCT116 beta-catenin knockout viability, CellTiter-Glo, 60 h; hits give low values. actives 1.5% (n = 140,000);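 active = viability at or under a set limit, the compound median less 4 SD, cut at about 6% in these data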
H69AR inhibit – blocks growth of human H69AR lung tumor cells. AID 598. viability, % at 10 µM. actives 6% (n = 85,000). H69AR lung tumor viability, ATP luminescence, 72 h; hits give low values;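 active = viability at or below 40%; inactive = viability above 40%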;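 note: multidrug resistant small cell line overexpressing MRP-1 efflux transporter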
Fibroblast inh – blocks proliferation of human lung fibroblasts; LL 47 human lung fibroblast viability, ATP luminescence; hits give low values; viability, % at 10 µM; actives 1.1% (n = 85,000); AID 719;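 active = viability at or below 50% in the single dose screen; inactive = viability above 50%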;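 note: compound exposure lasted 72 h before the ATP readout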
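Benchmarks: Cell-only wells, no compound | Test system: LL 47 human lung fibroblasts, passage 12 or lower | Input: 1,150 cells/well | Measured by: CellTiter-Glo luminescence measuring cellular ATP | Medium: IMEM, 15% FBS supplement | Schedule: Overnight attachment after seeding, then 72 h compound exposure at 37 °C | Doses: Compound addition at 0.1% DMSO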
A number is an active result; 0 = inactive; - = no result shown.

SMILES	HUVEC prolif 384	PTEN del growth	HCT116 bCat-KO	H69AR inhibit	Fibroblast inh
CC(=O)c1cccc(NC(=O)Cc2ccc3c(c2)CCCC3)c1	-	0	0	-	-
Oc1[nH]c2c(Cl)cc(Cl)cc2c1N=NC(=S)NCC1CCCO1 (configuration not stated)	-	0.5	1.4	-	-
COc1ccc(C(=O)N/C(N)=N/c2nc3ccccc3o2)cc1	0	-	0	19	0
c1ccc2c(c1)OCCOCCOCCOCCOc1ccccc1OCCOCCOCCO2	-	0	0	-	-
COCCn1c(=NC(=O)CSCC(=O)Nc2cc(C)on2)sc2cc(C(=O)OC)ccc21	-	0.5	0	-	-
S=C(Nc1ccccn1)c1ccccn1	0	1.8	1.9	1.3	0
c1ccc(-c2cccc(-c3ccccn3)n2)nc1	10	0	0	8.8	29
CSc1nc2nccc(-c3ccc(Cl)cc3)n2n1	0	0	0	0	0
CCCCOc1ccc(CC(=O)NO)cc1	0	0	0	4.8	0
COc1cc(C)c(Cl)cc1S(=O)(=O)NCc1ccco1	0	0	0	0	0
CN(CC(O)COCc1ccc2c(c1)OCO2)C1CCCCC1 (configuration not stated)	-	0	0	-	-
Cc1nnc(NC(=O)Cn2cnc3c2c(=O)n(C)c(=O)n3C)s1	0	0	0	0	0
COCCCNc1c2c3c(cccc3[nH]c1=O)C(=O)c1ccccc1-2	0	0	0	18	0
CCOC(=O)N1CCc2c(sc3c2C(=O)NC(c2ccccc2)N3)C1 (configuration not stated)	0	0	0	32	0
Oc1ccccc1-c1cc(-c2ccco2)[nH]n1	0	0	0	0	0
CN(c1ccccc1)S(=O)(=O)c1cc(C(=O)N2CCN(c3ccccn3)CC2)ccc1Cl	0	0	0	0	0
CCCOc1ccc(/C=c2\sc3nc(-c4ccco4)nn3c2=O)cc1OCC	0	0	0	0	0
CCNc1nc(SCCOc2ccc(C)cc2)nc(N(C)C)n1	0	0	0	31	0
O=C(N/N=C\c1ccc([N+](=O)[O-])s1)c1cncc(Br)c1	-	1.5	3.4	-	-
CCN(CC)CCNc1nc2cc(OC)c(OC)cc2c2nc(-c3ccccc3)nn12	11	1.2	1.7	15	2.7
CCOc1ccccc1NC(=S)/C(=C(\[O-])c1ccc2c(c1)OCCO2)[n+]1ccc(CC)cc1	-	0	0	-	-
O=C(/C(C=Nc1ccc(F)cc1)=C(/O)c1ccco1)C(F)(F)F	-	0	0	-	-
Cc1ccc(C)c(OCC(=O)N/N=C/c2c(C)nn(-c3ccccc3)c2Cl)c1C	-	1.8	2.1	-	-
COc1cccc(C2=NOC(C(=O)NC(C)C)C2)c1 (configuration not stated)	0	0	0	0	0
O=[N+]([O-])c1cc(CN2CCCC2)c2cccnc2c1O	-	0	0	-	-
SMILES	HUVEC prolif 384	PTEN del growth	HCT116 bCat-KO	H69AR inhibit	Fibroblast inh
CN(c1ccccc1C(=O)Nc1cccc([N+](=O)[O-])c1)S(C)(=O)=O	-	0	0	-	-
COCCCNC(=O)CCn1c(=O)c2ccccc2n(CC(=O)Nc2ccc(C)cc2C)c1=O	0	0	0	0	0
CCOC(=O)NC1(Nc2ccc(C)cc2)Oc2ccccc2O1	-	0	0	-	-
Nc1nc(Cl)cc(N2CCOCC2)n1	-	0	0	-	-
O=C(CSc1nnc(COc2cccc3cccnc23)o1)N1CCc2ccccc21	0	0	0	0	0
O=c1cnn(-c2ccccc2)c(-c2ccccc2)c1	0	0	0	25	0
COc1ccc(/C=C/C(=O)c2ccc(C)c([N+](=O)[O-])c2)cc1O	-	1.4	1.2	-	-
CCN(CC)c1ccc(/C=N/NC(=O)CCC(=O)NCc2ccccc2)c(O)c1	-	0	0	-	-
Cn1c(C(=O)NC2CCCCCC2)cc2c(=O)n(C)c3ccccc3c21	0	0	0	12.4	0
CCOC(=O)C(C(=O)OCC)C(Nc1ccc(Br)cc1)c1ccccc1 (configuration not stated)	-	1.5	1.5	-	-
Cc1cccc2cc(C(c3nnnn3C3CCCC3)N3CCOCC3)c(=O)[nH]c12 (configuration not stated)	0	0	0	0	0
c1cncc(-c2nc(-c3cccs3)cs2)c1	0	0	0	0	0
CNC(=S)N/N=C1\C(=O)c2cccc3cccc1c23	0	1.2	2.6	13	46
CCC(C)NC(=O)CSc1nc(-c2cccs2)cc(C(F)(F)F)n1 (configuration not stated)	-	0	0	-	-
Cc1ccccc1-n1ncc2c([N+](=O)[O-])cc([N+](=O)[O-])cc21	6.3	0	0	25	0
Cc1cccc(N2C(=O)C(Oc3ccc(Cl)cc3Cl)C2C=O)c1C (configuration not stated)	-	0	5.2	-	-
CCCC1=Nc2cc(C(=O)NCCCOCC)ccc2Sc2ccccc21	0	0	0	33	0
Cc1cc([N+](=O)[O-])nn1CCCC(=O)N1CCN(c2ccccc2)CC1	-	0	0	-	-
C=CCn1c(CNC(=O)c2ccco2)nnc1SCC(=O)N1c2ccccc2Sc2ccccc21	0	0	0	34.0	0
COC(=O)c1cn(NC(=O)c2cc(OC)c(OC)c(OC)c2)c(=O)c2ccccc12	19.8	0	0	18.5	49.2
CCOC(=O)n1c(=O)oc2ccc(Cl)cc21	0	0	0	38	0
CCOC(=O)c1ccc(NC(=O)CCc2nc(-c3ccc(C)cc3)no2)cc1	30	0	0	0	0
COc1cccc(C2=CC(c3cccs3)n3nnnc3N2)c1 (configuration not stated)	0	0	0	15	0
CCN(CC(=O)Nc1cccc(OC)c1)C(=O)c1ccc(C)s1	-	0	0	-	-
O=C(OCc1ccc(Cl)cc1Cl)c1ccncc1	-	0	0	-	-
SMILES	HUVEC prolif 384	PTEN del growth	HCT116 bCat-KO	H69AR inhibit	Fibroblast inh
Cc1cc2cc(CN(Cc3ccc4c(c3)OCO4)Cc3nnnn3C3CCCC3)c(=O)[nH]c2cc1C	0	0	0	0	0
O=C(N/N=C/c1ccc(-c2cccc(C(F)(F)F)c2)o1)c1ccccc1O	-	3.1	0	-	-
O=S(=O)(c1ccc(Cl)c(Cl)c1)c1snnc1-c1ccccc1	3.6	1.3	1.2	-0.2	4.8
Nc1nonc1-c1nc2ccccc2n1Cc1ccc(F)cc1Cl	0	0	0	39	0
Cc1ccc(C)c(NC(=S)c2ccccn2)c1	0	3.8	2.7	2.7	0
Cc1cc2oc(=O)cc(COC(=O)c3cccc(N(C)C)c3)c2cc1C	0	-	-	0	0
COCCNC(=O)c1noc2c1CCc1cc(OC)ccc1-2	0	0	0	0	0
CCCCOC(=O)n1c(=O)oc2ccccc21	0	0	0	0	0
CCCCn1c(SCC(=O)Nc2cc(NC(=O)c3ccco3)ccc2C)nc2ccccc2c1=O	0	0	0	6.8	0

High-throughput results from PubChem.
